Calls of active or inactive are those of the source. The rule behind the calls is not given here.
Columns and labels:
K562 [1] = assay: Cell cycle arrest in human K562 cells assessed as accumulation at S phase at IC50 after 72 hrs by propidium iodide staining based flow cytometry (reference value: 41.03%); format: functional
MCF7 = assay: Cytotoxicity against human MCF7 cells assessed as reduction in cell viability after 72 hrs by MTT assay; format: functional, cell-based; details: MCF7, 72 h
K562 [2] = assay: Induction of apoptosis in human K562 cells assessed as increase in caspase 3 expression level by Western blot analysis; format: functional, cell-based
Procedure, shortened: (§1)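 Western blot of treated K562 cells for Bcl-2, Bax, activated caspase 3 and cleaved PARP (85 kDa fragment). Blots developed by ECL, with band expression quantified by densitometry against an untreated control sample.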

K562 [3] = assay: Induction of apoptosis in human K562 cells assessed as total late apoptotic cells by Annexin V-FITC/propidium iodide staining based flow cytometry (reference value: 0.77%); format: functional
K562 [4] = assay: Cell cycle arrest in human K562 cells assessed as total cell levels at G0/G1 phase at IC50 after 72 hrs by propidium iodide staining based flow cytometry (reference value: 39.97%); format: functional
K562 [5] = assay: Induction of apoptosis in human K562 cells assessed as increase in Bax expression level by Western blot analysis; format: functional, cell-based; procedure, shortened: as §1
A549 = assay: Cytotoxicity against human A549 cells assessed as reduction in cell viability after 72 hrs by MTT assay; format: functional, cell-based; details: A549, 72 h
K562 [6] = assay: Cell cycle arrest in human K562 cells assessed as accumulation at G2/M phase at IC50 after 72 hrs by propidium iodide staining based flow cytometry (reference value: 19.01%); format: functional
K562 [7] = assay: Induction of apoptosis in human K562 cells assessed as specific necrosis by Annexin V-FITC/propidium iodide staining based flow cytometry; format: functional; parameters: concentration or dose not given beside the values
MDA-MB-231 = assay: Cytotoxicity against human MDA-MB-231 cells assessed as reduction in cell viability after 72 hrs by MTT assay; format: functional, cell-based; details: MDA-MB-231, 72 h
K562 [8] = assay: Cell cycle arrest in human K562 cells assessed as total cell levels at G2/M phase at IC50 after 72 hrs by propidium iodide staining based flow cytometry (reference value: 14.31%); format: functional
K562 [9] = assay: Induction of apoptosis in human K562 cells assessed as gated early apoptotic cells by Annexin V-FITC/propidium iodide staining based flow cytometry (reference value: 3.18%); format: functional
K562 [10] = assay: Induction of apoptosis in human K562 cells assessed as gated necrotic cells by Annexin V-FITC/propidium iodide staining based flow cytometry (reference value: 0.24%); format: functional
MRC5 = assay: Cytotoxicity against human MRC5 cells assessed as reduction in cell viability after 72 hrs by MTT assay; format: cell-based; details: MRC5, 72 h
HeLa = assay: Cytotoxicity against human HeLa cells assessed as reduction in cell viability after 72 hrs by MTT assay; format: functional, cell-based
K562 [11] = assay: Cell cycle arrest in human K562 cells assessed as accumulation at sub G1 phase at IC50 after 72 hrs by propidium iodide staining based flow cytometry (reference value: 1.48%); format: functional
K562 [12] = assay: Potency index, ratio of doxorubicin IC50 to compound IC50 for human K562 cells; format: functional
K562 [13] = assay: Induction of apoptosis in human K562 cells assessed as total viable cells by Annexin V-FITC/propidium iodide staining based flow cytometry (reference value: 92.45%); format: functional
K562 [14] = assay: Cell cycle arrest in human K562 cells assessed as accumulation at G0/G1 phase at IC50 after 72 hrs by propidium iodide staining based flow cytometry (reference value: 38.48%); format: functional
K562 [15] = assay: Induction of apoptosis in human K562 cells assessed as gated late apoptotic cells by Annexin V-FITC/propidium iodide staining based flow cytometry (reference value: 0.88%); format: functional
K562 [16] = assay: Induction of apoptosis in human K562 cells assessed as specific apoptosis by Annexin V-FITC/propidium iodide staining based flow cytometry; format: functional; parameters: concentration or dose not given beside the values
K562 [17] = assay: Induction of apoptosis in human K562 cells assessed as increase in cleaved PARP expression level by Western blot analysis; format: functional, cell-based; procedure, shortened: as §1
K562 [18] = assay: Induction of apoptosis in human K562 cells assessed as decrease in Bcl-2 expression level by Western blot analysis; format: functional, cell-based; procedure, shortened: as §1
Jurkat = assay: Cytotoxicity against human Jurkat cells assessed as reduction in cell viability after 72 hrs by MTT assay; format: functional, cell-based
K562 [19] = assay: Cell cycle arrest in human K562 cells assessed as total cell levels at S phase at IC50 after 72 hrs by propidium iodide staining based flow cytometry (reference value: 36.49%); format: functional
K562 [20] = assay: Induction of apoptosis in human K562 cells assessed as total necrotic cells by Annexin V-FITC/propidium iodide staining based flow cytometry (reference value: 0.23%); format: functional
K562 [21] = assay: Cell cycle arrest in human K562 cells assessed as total cell levels at M4 phase at IC50 after 72 hrs by propidium iodide staining based flow cytometry (reference value: 0.50%); format: functional
HL-60 = assay: Cytotoxicity against human HL60 cells assessed as reduction in cell viability after 72 hrs by MTT assay; format: functional, cell-based; details: HL-60, 72 h
K562 [22] = assay: Induction of apoptosis in human K562 cells assessed as gated viable cells by Annexin V-FITC/propidium iodide staining based flow cytometry (reference value: 95.78%); format: functional
K562 [23] = assay: Cytotoxicity against human K562 cells assessed as reduction in cell viability after 72 hrs by MTT assay; format: functional, cell-based; details: K562, 72 h
Raji = assay: Cytotoxicity against human Raji cells assessed as reduction in cell viability after 72 hrs by MTT assay; format: functional, cell-based
K562 [24] = assay: Induction of apoptosis in human K562 cells assessed as total early apoptotic cells by Annexin V-FITC/propidium iodide staining based flow cytometry (reference value: 3.07%); format: functional

With `O=C1C=C[C@]2(C[C@H](O)[C@@H](c3ccccc3)O2)O1` the Activity (K562 [1]) was 59.02%, the IC50 (MCF7) was 11.6 µM and the Activity (K562 [2]) was “Active”. For the same molecule, the Activity (K562 [3]) was 4.05%, the Activity (K562 [4]) was 25.97% and the Activity (K562 [5]) was “inactive”. It also gave an IC50 (A549) of 29 µM, an Activity (K562 [6]) of 6.86% and an Activity (K562 [7]) of 1.08%. The IC50 (MDA-MB-231) was 1.89 µM, the Activity (K562 [8]) was 5.47% and the Activity (K562 [9]) was 8.88%. It also gave an Activity (K562 [10]) of 5.02%, an IC50 (MRC5) of over 100 µM and an IC50 (HeLa) of 0.34 µM. For the same molecule, the Activity (K562 [11]) was 1.6%, the “Ratio IC50” value (K562 [12]) was 2 and the Activity (K562 [13]) was 16.71%. For the same molecule, the Activity (K562 [14]) was 32.52%, the Activity (K562 [15]) was 16.8% and the Activity (K562 [16]) was 22.6%. The Activity (K562 [17]) was “Active”, the Activity (K562 [18]) was “Active” and the IC50 (Jurkat) was 0.21 µM. The Activity (K562 [19]) was 47.93%, the Activity (K562 [20]) was 1.21% and the Activity (K562 [21]) was 1.26%. For the same molecule, the IC50 (HL-60) was 1.06 µM, the Activity (K562 [22]) was 69.31% and the IC50 (K562 [23]) was 0.12 µM. The IC50 (Raji) was 2.34 µM and the Activity (K562 [24]) was 2.14%.

Source: ChEMBL document CHEMBL4033643, “Synthesis and in vitro antitumour activity of crassalactone D, its stereoisomers and novel cinnamic ester derivatives” (Eur J Med Chem, 2017)
